Measurements taken from ChEMBL document CHEMBL4376838, “Discovery of Novel Celastrol Derivatives as Hsp90-Cdc37 Interaction Disruptors with Antitumor Activity” (J Med Chem, 2019).
Calls of active or inactive are those of the source. The rule behind the calls is not given here.

Key:
A549 [1] = test: Antiproliferative activity against human A549 cells assessed as inhibition of cell growth at 1.5 uM incubated for 48 hrs by MTT assay relative to control; assay type: functional; settings: A549, 48 h
A549 [2] = test: Induction of apoptosis in human A549 cells assessed as early apoptotic cells at 1.2 uM incubated for 48 hrs by Annexin V-FITC and PI staining based flow cytometric analysis (reference value: 0.5%); assay type: functional
How it was run: (§1)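 A549 cells (4×10^5 per 6 cm dish) cultured 24 h, then treated 48 h with compound or DMSO. Cells gently harvested, washed twice in cold PBS, resuspended in binding buffer with Annexin V and PI, stained 15 min at room temperature in the dark, analysed by flow cytometry. Mean ± SD, n = 3.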

A549 [3] = test: Induction of apoptosis in human A549 cells assessed as viable cells at 1.2 uM incubated for 48 hrs by Annexin V-FITC and PI staining based flow cytometric analysis (reference value: 95.5%); assay type: functional; settings: A549, 48 h, read-out: Activity; how it was run: as §1
[4] = target: Heat shock protein HSP 90-alpha (Homo sapiens) (UniProt P07900); test: Inhibition of ATP binding to human HSP90 alpha at 5 to 10 uM preincubated for 30 mins followed by gamma phosphate-linked ATP sepharose addition and measured after 30 mins by ATP-binding sepharose assay based western blot analysis
How it was run: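 Purified human Hsp90α incubated on ice 30 min with compound or DMSO in 10 mM Tris-HCl pH 7.5, 50 mM KCl, 5 mM MgCl2, 2 mM DTT, 20 mM Na2MoO4, 0.01% NP-40. γ-phosphate-linked ATP-Sepharose then added, 30 min at 37 °C with frequent mixing. Resin washed and pelleted, bound Hsp90α detected by SDS-PAGE/Western blot.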

[5] = target: T1, Hsp90 co-chaperone Cdc37 (Homo sapiens) (UniProt Q16543); test: Binding affinity to Cdc37 in human A549 cells assessed as inhibition of HSP90-Cdc37 interaction by measuring decrease in CDK4 protein level at 5 uM incubated for 12 hrs by Western blot analysis; assay type: cell-based
T1 sequence (whole entry): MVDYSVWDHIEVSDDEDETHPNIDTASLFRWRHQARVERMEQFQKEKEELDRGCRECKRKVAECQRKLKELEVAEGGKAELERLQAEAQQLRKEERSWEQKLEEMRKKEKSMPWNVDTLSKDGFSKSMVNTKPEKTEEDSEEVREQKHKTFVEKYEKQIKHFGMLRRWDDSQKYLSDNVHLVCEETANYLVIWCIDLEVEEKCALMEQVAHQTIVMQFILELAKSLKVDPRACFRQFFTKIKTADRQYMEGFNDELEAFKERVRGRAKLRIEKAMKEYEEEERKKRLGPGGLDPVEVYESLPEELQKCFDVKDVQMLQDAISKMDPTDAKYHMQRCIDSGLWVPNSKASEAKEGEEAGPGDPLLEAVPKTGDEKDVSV
How it was run: (§2)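 A549 cells seeded 5×10^5 per 6 cm dish, grown 12 h, then exposed to compound or DMSO for 12 h. Lysates adjusted to 3 mg/ml protein (BCA), run on 10% SDS-PAGE, immunoblotted for p-Akt and Cdk4. Band levels quantified against Hsp90 loading control. Three separate experiments, mean ± SD.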

HOS = test: Antiproliferative activity against human HOS cells assessed as inhibition of cell growth incubated for 48 hrs by MTT assay; assay type: functional, cell-based
How it was run: (§3)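 MTT read-out. Cells seeded at 5.0 × 10⁴ cells/ml and cultured 24 h, then exposed to the drug over a range of concentrations for 48 h, with matching DMSO as control. MTT (5 mg/ml) added for 4 h, supernatant removed, formazan dissolved in DMSO, OD read at 570 nm. Run in triplicate, mean ± SD (n = 3).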

MCF7 = test: Antiproliferative activity against human MCF7 cells assessed as inhibition of cell growth incubated for 48 hrs by MTT assay; assay type: functional, cell-based; settings: MCF7, 48 h; how it was run: as §3
HepG2 = test: Antiproliferative activity against human HepG2 cells assessed as inhibition of cell growth incubated for 48 hrs by MTT assay; assay type: functional, cell-based; settings: HepG2, 48 h; how it was run: as §3
[6] = target: T1, Hsp90 co-chaperone Cdc37 (Homo sapiens); test: Binding affinity to Cdc37 in human A549 cells assessed as inhibition of HSP90-Cdc37 interaction by measuring decrease in Akt phosphorylation level at 5 uM incubated for 12 hrs by Western blot analysis; assay type: cell-based; how it was run: as §2
A549 [7] = test: Induction of apoptosis in human A549 cells assessed as necrotic cells at 1.2 uM incubated for 48 hrs by Annexin V-FITC and PI staining based flow cytometric analysis (reference value: 1.0%); assay type: functional; how it was run: as §1
A549 [8] = test: Antiproliferative activity against human A549 cells assessed as inhibition of cell growth incubated for 48 hrs by MTT assay; assay type: functional, cell-based; settings: A549, 48 h; how it was run: as §3
A549 [9] = test: Induction of apoptosis in human A549 cells assessed as late apoptotic cells at 1.2 uM incubated for 48 hrs by Annexin V-FITC and PI staining based flow cytometric analysis (reference value: 3.0%); assay type: functional; how it was run: as §1

CC1=C(O)C(=O)C=C2C1=CC=C1[C@@]2(C)CC[C@@]2(C)[C@@H]3C[C@](C)(C(=O)O)CC[C@]3(C)CC[C@]12C [CELASTROL]
inhibition at 1.5 µM (A549 [1]): 48%
Activity (A549 [2]): 7.5%
viability at 1.2 µM (A549 [3]): 73%
inhibition [4]: inactive
inhibition [5]: Active
IC50 (HOS): 1460 nM
IC50 (MCF7): 2040 nM
IC50 (HepG2): 3180 nM
inhibition [6]: Active
Activity (A549 [7]): 3.9%
IC50 (A549 [8]): 1480 nM
Activity (A549 [9]): 15.6%
